The values that follow come from publication PMC3187937 (Biochemistry, 2011).

In assay [1] the target is T1, purified R. capsulatus wild-type cyt bc1 (Rhodobacter capsulatus, UniProt D5ANZ3).
T1 sequence (D5ANZ3 1-437): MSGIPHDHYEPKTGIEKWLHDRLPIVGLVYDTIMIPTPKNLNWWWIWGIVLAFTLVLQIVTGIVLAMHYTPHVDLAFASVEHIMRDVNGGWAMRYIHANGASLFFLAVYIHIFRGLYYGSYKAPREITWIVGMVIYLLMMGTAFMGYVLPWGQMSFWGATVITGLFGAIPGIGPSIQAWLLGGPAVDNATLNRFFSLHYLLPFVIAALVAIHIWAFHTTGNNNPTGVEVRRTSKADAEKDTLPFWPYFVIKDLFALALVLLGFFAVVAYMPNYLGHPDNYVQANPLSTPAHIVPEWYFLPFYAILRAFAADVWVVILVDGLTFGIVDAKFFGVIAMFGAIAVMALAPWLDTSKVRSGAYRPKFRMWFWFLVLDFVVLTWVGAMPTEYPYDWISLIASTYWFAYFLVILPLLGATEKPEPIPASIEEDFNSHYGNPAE
T1 sequence (D5ANZ2 1-191 partner): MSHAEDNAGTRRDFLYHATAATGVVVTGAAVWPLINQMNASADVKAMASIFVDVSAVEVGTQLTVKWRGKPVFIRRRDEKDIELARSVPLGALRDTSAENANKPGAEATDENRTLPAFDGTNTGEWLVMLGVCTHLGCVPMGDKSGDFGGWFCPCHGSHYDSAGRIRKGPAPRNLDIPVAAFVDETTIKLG
T1 sequence (D5ANZ4 22-279 partner): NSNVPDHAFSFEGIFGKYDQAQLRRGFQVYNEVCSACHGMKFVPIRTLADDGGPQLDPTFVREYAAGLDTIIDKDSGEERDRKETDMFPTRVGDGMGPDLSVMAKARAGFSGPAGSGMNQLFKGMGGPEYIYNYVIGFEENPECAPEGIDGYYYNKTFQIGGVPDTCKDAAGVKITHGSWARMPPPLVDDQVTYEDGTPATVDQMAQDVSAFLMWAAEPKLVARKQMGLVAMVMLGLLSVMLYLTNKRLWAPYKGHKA
As to the kind of experiment: Zn^2+ inhibition kinetics of DBH2:cyt c reductase activity, wild-type enzyme. It counts as biochemical. The note with it: 40 mM Tris-HCl buffer pH 7.5, single homogeneous inhibition site fit, free Zn^2+.

Assay [2] has as its target purified R. capsulatus cyt b E295V mutant cyt bc1 (Rhodobacter capsulatus, UniProt D5ANZ3, E295V). Put plainly: Zn^2+ inhibition kinetics of DBH2:cyt c reductase activity, E295V mutant enzyme. Format: biochemical.
In the next assay the target is T2, wild-type cyt bc1 (Rhodobacter capsulatus, UniProt D5ANZ3).
T2 sequence (D5ANZ3 1-437): T1 sequence (D5ANZ3 1-437)
T2 sequence (D5ANZ2 1-191 partner): T1 sequence (D5ANZ2 1-191 partner)
T2 sequence (D5ANZ4 22-279 partner): T1 sequence (D5ANZ4 22-279 partner)
Put plainly: Isothermal titration calorimetry of Zn^2+ binding, wild-type enzyme. A general note: Isothermal titration calorimetry measures the heat released or taken up as one component is titrated into another.

Another assay has as its target E295V mutant cyt bc1 (Rhodobacter capsulatus, UniProt D5ANZ3, E295V). Format: binding.
The target of assay [3] is T3, hemes of R. capsulatus cyt bc1 (Rhodobacter capsulatus, UniProt D5ANZ3).
T3 sequence (D5ANZ3 1-437): T1 sequence (D5ANZ3 1-437)
T3 sequence (D5ANZ2 1-191 partner): T1 sequence (D5ANZ2 1-191 partner)
T3 sequence (D5ANZ4 22-279 partner): T1 sequence (D5ANZ4 22-279 partner)

The target of assay [4] is bovine cyt bc1. The note with it: cited from earlier work.
The target of assay [5] is bovine cyt bc1. As to conditions: cited from earlier work. The source holds these as a separate data set.
The target in another assay is chicken cyt bc1. As to conditions: avian; ref [25]; cited from earlier work.
Assay [6] addresses T4, R. capsulatus wild-type cyt bc1 (Rhodobacter capsulatus, UniProt D5ANZ3).
T4 sequence (D5ANZ3 1-437): T1 sequence (D5ANZ3 1-437)
T4 sequence (D5ANZ2 1-191 partner): T1 sequence (D5ANZ2 1-191 partner)
T4 sequence (D5ANZ4 22-279 partner): T1 sequence (D5ANZ4 22-279 partner)
As to the kind of experiment: Michaelis-Menten kinetics of DBH2:cyt c reductase, wild-type enzyme. Format: biochemical. The note with it: DBH2 as substrate. An outline of the steps: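 Enzyme purified by DDM solubilisation of chromatophore membranes from respiratory-grown cells, then DEAE and Sephacryl S400 chromatography. Assay: 2.3 nM enzyme with 40 μM horse heart cyt c, 2 mM KCN and 0.1 g/L DDM in 50 mM sodium phosphate pH 7.4, stirred at 20 °C. DBH₂ in DMSO was varied from 0.5 to 40 μM. Initial cyt c reduction rate read at 550 nm over 1 min. Km and Vmax came from double-reciprocal plots and Michaelis-Menten fitting.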

The target in assay [7] is R. capsulatus E295V mutant cyt bc1 (Rhodobacter capsulatus, UniProt D5ANZ3, E295V). As to the kind of experiment: Michaelis-Menten kinetics of DBH2:cyt c reductase, E295V mutant enzyme. Format: biochemical. The note with it: DBH2 as substrate.
[8] abbreviates: E295V, blind fit, two-site model.

Where “and” joins values, the source holds several entries; their conditions need not be identical. Equal entries are not always repeated. Where two headings read alike, the source gives them in different places. Some results are limits rather than exact numbers.

R. capsulatus E295V mutant cyt bc1, sequence (D5ANZ3 whole entry E295V, one chain of several): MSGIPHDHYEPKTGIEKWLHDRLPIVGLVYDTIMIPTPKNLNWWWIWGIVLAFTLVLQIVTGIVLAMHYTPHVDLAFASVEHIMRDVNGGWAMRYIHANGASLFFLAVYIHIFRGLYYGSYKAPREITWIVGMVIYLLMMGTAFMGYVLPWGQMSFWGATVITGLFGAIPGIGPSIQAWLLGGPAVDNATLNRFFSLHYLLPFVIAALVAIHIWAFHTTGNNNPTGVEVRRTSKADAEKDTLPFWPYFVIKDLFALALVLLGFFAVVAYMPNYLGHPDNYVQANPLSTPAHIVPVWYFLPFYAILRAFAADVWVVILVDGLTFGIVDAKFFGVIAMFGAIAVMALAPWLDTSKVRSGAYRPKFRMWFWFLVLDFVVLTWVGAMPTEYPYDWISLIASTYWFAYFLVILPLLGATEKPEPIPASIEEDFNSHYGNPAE
E295V mutant cyt bc1, sequence (D5ANZ3 whole entry E295V, one chain of several): as above
purified R. capsulatus cyt b E295V mutant cyt bc1, sequence (D5ANZ3 whole entry E295V, one chain of several): as above

The term Ki denotes a dissociation constant, usually derived from enzyme kinetics or from competition with a known ligand. As a reminder, the residual activity is the signal under treatment as a percentage of the control signal. A higher residual activity goes with a small loss of activity. `[Zn+2]` [Zn^2+]: the Ki in assay [1] is 0.9 µM; in [2] (40 mM Tris-HCl buffer pH 7.5, single site fit, free Zn^2+), 2.6 µM; on bovine cyt bc1 [4] (pH 7.0, ref [39]), 0.1 µM; on chicken cyt bc1, 3 µM. In assay [2] ([Zn^2+] > 0.2 mM), this molecule had a residual activity of 30%. The ΔH1 on wild-type cyt bc1 (high affinity site) was -5.6 ± 0.2 kcal/mol; on E295V mutant cyt bc1 (setting [8]), -9.9 ± 0.7 kcal/mol; at E295V mutant cyt bc1 (E295V, n1 = 1 fixed) it was -28 ± 4 kcal/mol. For the same molecule, the ΔH2 on wild-type cyt bc1 (lower affinity sites) was -1.4 ± 0.2 kcal/mol; on E295V mutant cyt bc1 (setting [8]), -2.6 ± 0.3 kcal/mol; on E295V mutant cyt bc1 (E295V, n1 = 1 fixed) it was -0.9 ± 0.5 kcal/mol. For the same molecule, the Kd stood at 0.5 ± 0.07 µM at wild-type cyt bc1 (read-out: KD1 (high affinity site), two-site model); 6.8 ± 0.9 µM at wild-type cyt bc1 (read-out: KD2 (lower affinity sites), two-site model); 0.5 µM on wild-type cyt bc1 (read-out: KD (high affinity site), two-site model); 6.8 µM at wild-type cyt bc1 (read-out: KD (lower affinity sites), two-site model); 1 ± 0.36 µM on E295V mutant cyt bc1 (read-out: KD1 (high affinity site), E295V, two-site model with n1 = 1 fixed); 3.5 ± 1.6 µM on E295V mutant cyt bc1 (read-out: KD2 (low affinity sites), E295V, n1 = 1 fixed). The Kd at E295V mutant cyt bc1 (read-out: KD2, E295V, blind fit, two-site model) was 5.81 ± 1.22 µM; on bovine cyt bc1 [5] (pH 7.0, first value of cell, ref [39]), 0.1 µM; on bovine cyt bc1 [5] (read-out: KD (second value), second value of cell, ref [39]), more than 2 µM. Moreover, the “n1, stoichiometry of high affinity site” value at wild-type cyt bc1 (sites per protein complex) was found to be 1.13 ± 0.03. At wild-type cyt bc1 (sites per protein complex), the “n2, number of lower affinity binding sites” value stood at 3.7 ± 0.2. In addition, the n1 at E295V mutant cyt bc1 (setting [8]) is 1.97 ± 0.08. Further, the “n2, low affinity binding sites per cyt bc1” value at E295V mutant cyt bc1 (setting [8]) was 7.1 ± 0.3. At E295V mutant cyt bc1 (E295V, n1 = 1 fixed), the “n2, number of low affinity sites” value is recorded as 9.1 ± 0.5. Besides, the “change of KD1 of high affinity site in E295V compared to wild type” value at E295V mutant cyt bc1 (unitary stoichiometry assumed) is given as “increase by a factor of two”. Moreover, the “effect on midpoint potentials of the b-type hemes” value in [3] (wild type, 200 μM Zn^2+, oxidative titration, pH 8.0) was “does not significantly affect”. Further, in assay [3] (with Zn^2+ added, +500 mV vs SHE), the “effect on oxidation rate” value was “remained unaffected”. The “time to fully reduced samples after application of the reducing potential” value in [3] (with Zn^2+ added, −500 mV vs SHE, within 7 minutes without Zn^2+) is 10 min. For the same molecule, the “Complete inhibition (Zn^2+ concentration)” value in the assay on bovine cyt bc1 [4] (ref [39]) was “[Zn^2+] > 5 μM”.
The term Vmax denotes the rate approached at saturating substrate. As usually defined, the Km is the concentration of substrate that gives half-maximal velocity. As to `CCCCCCCCCCc1c(C)c(O)c(OC)c(OC)c1O` [DBH2, Decylbenzohydroquinone], the Kcat in assay [6] amounted to 85.2 ± 13.1 s⁻¹; in assay [7] (E295V) it was 34.3 ± 4.5 s⁻¹. Moreover, the Vmax in assay [6] is 42.4 µmol/min/mg and 42.4 ± 0.8 µmol/min/mg; in assay [7] (E295V) it was 10.6 ± 0.4 µmol/min/mg. The Michaelis-Menten constant (Km) in assay [6] (purified enzyme) came to 4.9 ± 0.2 µM; in [7] (E295V, purified enzyme) it was 3.1 ± 0.4 µM. For the same molecule, in assay [7] (steady-state), the “Vmax of E295V relative to wild type (fold lower)” value amounted to 4 fold.
